ChEMBL document CHEMBL2424622, “Development of amino-pyrimidine inhibitors of c-Jun N-terminal kinase (JNK): kinase profiling guided optimization of a 1,2,3-benzotriazole lead” (Bioorg Med Chem Lett, 2013)

How the values were obtained:
[1] = target: MAP kinase-interacting serine/threonine-protein kinase 1 (Homo sapiens, UniProt Q9BUB5); assay: Competitive binding affinity to MKNK1 (unknown origin) at 10 uM in presence of ATP relative to control
[2] = target: T1, Myosin light chain kinase family member 4 (Homo sapiens) (UniProt Q86YV6); assay: Competitive binding affinity to SgK085 (unknown origin) at 10 uM in presence of ATP relative to control
T1 sequence (whole entry): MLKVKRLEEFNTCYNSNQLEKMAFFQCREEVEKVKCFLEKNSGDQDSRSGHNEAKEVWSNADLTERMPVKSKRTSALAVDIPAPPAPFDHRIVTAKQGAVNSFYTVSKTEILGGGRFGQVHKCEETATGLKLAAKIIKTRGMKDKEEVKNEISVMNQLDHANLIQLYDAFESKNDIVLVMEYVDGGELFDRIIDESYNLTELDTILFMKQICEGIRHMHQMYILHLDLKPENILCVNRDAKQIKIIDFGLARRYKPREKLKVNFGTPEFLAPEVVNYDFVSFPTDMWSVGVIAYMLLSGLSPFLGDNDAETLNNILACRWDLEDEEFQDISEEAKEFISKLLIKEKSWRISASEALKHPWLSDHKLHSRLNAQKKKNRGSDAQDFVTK

[3] = target: Ribosomal protein S6 kinase alpha-1 (Homo sapiens, UniProt Q15418); assay: Competitive binding affinity to RPS6KA1 kinase domain 1 (unknown origin) at 10 uM in presence of ATP relative to control
[4] = system: Receptor-type tyrosine-protein kinase FLT3 (Homo sapiens), P36888 [UNDEFINED MUTATION]; assay: Competitive binding affinity to FLT3 ITD mutant (unknown origin) at 10 uM in presence of ATP relative to control
[5] = system: Fibroblast growth factor receptor 3 (Homo sapiens), P22607 [G697C]; assay: Competitive binding affinity to FGFR3 G697C mutant (unknown origin) at 10 uM in presence of ATP relative to control
Summary of the method: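 In vitro ATP-site competition binding assay, part of profiling against a diverse panel of 128 kinases. Each compound was tested at a single concentration of 10 µM. Kinome selectivity was summarized as S15 selectivity scores.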

[6] = target: Serine/threonine-protein kinase 25 (Homo sapiens) (UniProt O00506); assay: Competitive binding affinity to YSK1 (unknown origin) at 10 uM in presence of ATP relative to control
Chain of Serine/threonine-protein kinase 25 (Homo sapiens) (O00506 whole entry, looked up, the tested form may be a part): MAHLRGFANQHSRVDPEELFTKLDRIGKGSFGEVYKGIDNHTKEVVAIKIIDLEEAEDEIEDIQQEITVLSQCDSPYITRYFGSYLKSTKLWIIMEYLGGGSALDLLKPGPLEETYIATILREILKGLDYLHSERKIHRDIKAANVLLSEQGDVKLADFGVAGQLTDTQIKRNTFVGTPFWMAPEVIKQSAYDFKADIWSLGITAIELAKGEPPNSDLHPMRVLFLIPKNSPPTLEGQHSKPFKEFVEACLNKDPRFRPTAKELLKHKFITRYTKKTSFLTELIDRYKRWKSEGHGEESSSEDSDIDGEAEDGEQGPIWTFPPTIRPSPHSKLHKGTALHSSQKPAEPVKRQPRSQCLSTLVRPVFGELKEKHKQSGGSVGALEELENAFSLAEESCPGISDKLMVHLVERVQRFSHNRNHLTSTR

[7] = target: Non-receptor tyrosine-protein kinase TYK2 (Homo sapiens) (UniProt P29597); assay: Competitive binding affinity to TYK2 kinase domain 2 (unknown origin) at 10 uM in presence of ATP relative to control
Chain of Non-receptor tyrosine-protein kinase TYK2 (Homo sapiens) (P29597 whole entry, the tested form may be a part): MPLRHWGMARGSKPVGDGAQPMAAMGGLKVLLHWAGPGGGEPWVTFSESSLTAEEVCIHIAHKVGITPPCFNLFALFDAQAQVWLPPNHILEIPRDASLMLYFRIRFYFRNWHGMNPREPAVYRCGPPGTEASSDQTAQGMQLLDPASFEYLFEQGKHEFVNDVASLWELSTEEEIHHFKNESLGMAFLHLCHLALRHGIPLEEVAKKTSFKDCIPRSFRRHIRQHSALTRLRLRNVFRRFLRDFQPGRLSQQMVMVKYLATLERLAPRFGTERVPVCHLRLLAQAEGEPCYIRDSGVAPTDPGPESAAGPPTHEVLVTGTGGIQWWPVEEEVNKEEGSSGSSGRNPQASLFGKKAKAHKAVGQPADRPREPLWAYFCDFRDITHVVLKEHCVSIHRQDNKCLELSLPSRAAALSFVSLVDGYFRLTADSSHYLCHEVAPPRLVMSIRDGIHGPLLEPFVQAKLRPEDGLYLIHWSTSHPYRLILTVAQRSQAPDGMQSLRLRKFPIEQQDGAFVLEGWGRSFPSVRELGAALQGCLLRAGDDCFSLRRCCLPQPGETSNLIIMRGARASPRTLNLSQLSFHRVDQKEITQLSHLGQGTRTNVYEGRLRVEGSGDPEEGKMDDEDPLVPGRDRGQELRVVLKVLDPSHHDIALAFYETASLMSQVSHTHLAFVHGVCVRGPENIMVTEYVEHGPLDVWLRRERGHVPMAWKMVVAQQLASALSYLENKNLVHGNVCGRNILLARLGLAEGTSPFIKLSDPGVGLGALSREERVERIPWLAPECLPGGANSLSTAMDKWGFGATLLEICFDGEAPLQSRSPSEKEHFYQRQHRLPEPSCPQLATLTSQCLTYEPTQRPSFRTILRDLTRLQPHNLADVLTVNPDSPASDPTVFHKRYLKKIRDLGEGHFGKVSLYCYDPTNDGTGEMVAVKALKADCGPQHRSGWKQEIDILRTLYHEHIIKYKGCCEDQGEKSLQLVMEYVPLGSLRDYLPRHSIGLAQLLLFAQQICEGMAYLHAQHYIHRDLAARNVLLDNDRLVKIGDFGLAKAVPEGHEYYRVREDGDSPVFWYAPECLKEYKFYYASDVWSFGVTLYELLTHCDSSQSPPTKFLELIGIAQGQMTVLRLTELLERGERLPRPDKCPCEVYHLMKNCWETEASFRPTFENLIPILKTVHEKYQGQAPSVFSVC

[8] = target: Epithelial discoidin domain-containing receptor 1 (Homo sapiens) (UniProt Q08345); assay: Competitive binding affinity to DDR1 (unknown origin) at 10 uM in presence of ATP relative to control
[9] = system: Tyrosine-protein kinase ABL1 (Homo sapiens), P00519 [M351T]; assay: Competitive binding affinity to ABL1 M351T mutant (unknown origin) at 10 uM in presence of ATP relative to control
[10] = target: BDNF/NT-3 growth factors receptor (Homo sapiens) (UniProt Q16620); assay: Competitive binding affinity to TRKB (unknown origin) at 10 uM in presence of ATP relative to control
Chain of BDNF/NT-3 growth factors receptor (Homo sapiens) (Q16620 32-822 limits assumed): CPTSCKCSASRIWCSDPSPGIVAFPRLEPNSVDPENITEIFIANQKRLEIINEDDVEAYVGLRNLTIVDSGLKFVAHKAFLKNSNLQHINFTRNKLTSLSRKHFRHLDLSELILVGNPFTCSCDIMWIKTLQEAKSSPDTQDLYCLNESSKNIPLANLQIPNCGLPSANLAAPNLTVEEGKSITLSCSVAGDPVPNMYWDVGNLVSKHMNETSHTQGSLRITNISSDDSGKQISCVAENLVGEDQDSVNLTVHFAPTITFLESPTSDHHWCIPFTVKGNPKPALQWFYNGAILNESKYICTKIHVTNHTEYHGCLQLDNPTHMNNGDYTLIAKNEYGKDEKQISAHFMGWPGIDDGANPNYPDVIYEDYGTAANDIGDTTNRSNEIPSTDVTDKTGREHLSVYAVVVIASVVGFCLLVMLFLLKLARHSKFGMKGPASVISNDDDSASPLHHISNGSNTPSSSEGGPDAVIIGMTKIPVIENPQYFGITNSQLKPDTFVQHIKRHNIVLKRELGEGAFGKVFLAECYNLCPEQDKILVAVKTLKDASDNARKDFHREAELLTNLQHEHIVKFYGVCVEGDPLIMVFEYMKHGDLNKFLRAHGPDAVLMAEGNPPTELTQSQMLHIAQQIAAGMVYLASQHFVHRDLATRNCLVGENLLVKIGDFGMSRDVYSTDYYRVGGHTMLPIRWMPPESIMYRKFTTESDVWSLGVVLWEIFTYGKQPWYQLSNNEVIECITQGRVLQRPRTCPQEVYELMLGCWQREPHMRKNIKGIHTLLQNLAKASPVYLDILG

[11] = system: Proto-oncogene tyrosine-protein kinase receptor Ret (Homo sapiens), P07949 [M918T]; assay: Competitive binding affinity to RET M918T mutant (unknown origin) at 10 uM in presence of ATP relative to control
Chain of Proto-oncogene tyrosine-protein kinase receptor Ret (Homo sapiens), P07949 [M918T] (P07949 whole entry M918T): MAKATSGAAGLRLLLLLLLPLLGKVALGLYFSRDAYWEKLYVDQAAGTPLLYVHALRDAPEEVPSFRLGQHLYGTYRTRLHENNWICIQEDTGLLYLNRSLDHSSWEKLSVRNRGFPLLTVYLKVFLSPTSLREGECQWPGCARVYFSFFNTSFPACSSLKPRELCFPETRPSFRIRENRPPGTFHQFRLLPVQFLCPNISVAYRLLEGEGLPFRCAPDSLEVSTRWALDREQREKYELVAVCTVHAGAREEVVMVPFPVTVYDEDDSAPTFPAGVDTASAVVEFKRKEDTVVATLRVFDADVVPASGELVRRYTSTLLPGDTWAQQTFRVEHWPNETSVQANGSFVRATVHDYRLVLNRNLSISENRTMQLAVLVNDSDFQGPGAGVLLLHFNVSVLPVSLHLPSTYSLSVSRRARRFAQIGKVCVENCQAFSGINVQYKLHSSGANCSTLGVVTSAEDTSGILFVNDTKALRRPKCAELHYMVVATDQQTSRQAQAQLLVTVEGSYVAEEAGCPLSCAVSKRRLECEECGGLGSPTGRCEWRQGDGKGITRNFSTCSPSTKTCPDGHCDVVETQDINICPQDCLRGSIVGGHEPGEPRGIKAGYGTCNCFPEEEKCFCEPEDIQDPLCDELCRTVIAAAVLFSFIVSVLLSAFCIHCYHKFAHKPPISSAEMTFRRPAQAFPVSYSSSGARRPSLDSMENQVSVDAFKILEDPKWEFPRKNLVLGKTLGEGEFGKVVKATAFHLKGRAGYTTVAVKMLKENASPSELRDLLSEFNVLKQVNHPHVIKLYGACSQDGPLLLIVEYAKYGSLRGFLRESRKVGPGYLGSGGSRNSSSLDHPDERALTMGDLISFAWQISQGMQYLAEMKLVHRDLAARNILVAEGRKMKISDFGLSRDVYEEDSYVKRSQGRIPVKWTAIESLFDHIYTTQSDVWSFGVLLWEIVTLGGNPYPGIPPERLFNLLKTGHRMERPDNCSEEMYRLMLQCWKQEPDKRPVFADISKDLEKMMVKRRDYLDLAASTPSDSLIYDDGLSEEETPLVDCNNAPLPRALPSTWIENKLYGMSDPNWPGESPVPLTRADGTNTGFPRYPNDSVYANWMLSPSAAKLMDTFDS

[12] = target: T2, Protein kinase C epsilon type (Homo sapiens) (UniProt Q02156); assay: Competitive binding affinity to PRKCE (unknown origin) at 10 uM in presence of ATP relative to control
T2 sequence (whole entry): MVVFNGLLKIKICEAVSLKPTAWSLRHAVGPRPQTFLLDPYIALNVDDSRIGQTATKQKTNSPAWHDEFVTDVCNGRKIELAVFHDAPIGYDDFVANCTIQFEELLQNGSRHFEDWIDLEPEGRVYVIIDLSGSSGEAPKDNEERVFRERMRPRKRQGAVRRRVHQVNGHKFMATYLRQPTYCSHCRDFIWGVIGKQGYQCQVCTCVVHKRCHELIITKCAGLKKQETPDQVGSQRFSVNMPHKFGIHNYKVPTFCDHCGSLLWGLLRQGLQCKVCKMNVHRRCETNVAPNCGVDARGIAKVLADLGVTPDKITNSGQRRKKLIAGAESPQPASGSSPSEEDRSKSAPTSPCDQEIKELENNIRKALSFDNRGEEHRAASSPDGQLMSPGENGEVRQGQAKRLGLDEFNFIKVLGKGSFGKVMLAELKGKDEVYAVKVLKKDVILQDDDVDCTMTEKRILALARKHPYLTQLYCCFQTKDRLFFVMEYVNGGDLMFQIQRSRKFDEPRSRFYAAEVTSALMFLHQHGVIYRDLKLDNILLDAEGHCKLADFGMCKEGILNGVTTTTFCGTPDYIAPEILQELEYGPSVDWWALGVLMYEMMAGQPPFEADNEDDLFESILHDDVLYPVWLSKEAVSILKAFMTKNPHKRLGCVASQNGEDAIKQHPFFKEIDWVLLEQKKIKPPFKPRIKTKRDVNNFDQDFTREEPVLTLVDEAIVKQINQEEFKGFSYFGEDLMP

[13] = target: Phosphatidylinositol 4-phosphate 5-kinase type-1 alpha (Homo sapiens) (UniProt Q99755); assay: Competitive binding affinity to PIP5K1A (unknown origin) at 10 uM in presence of ATP relative to control
Chain of Phosphatidylinositol 4-phosphate 5-kinase type-1 alpha (Homo sapiens) (Q99755 whole entry): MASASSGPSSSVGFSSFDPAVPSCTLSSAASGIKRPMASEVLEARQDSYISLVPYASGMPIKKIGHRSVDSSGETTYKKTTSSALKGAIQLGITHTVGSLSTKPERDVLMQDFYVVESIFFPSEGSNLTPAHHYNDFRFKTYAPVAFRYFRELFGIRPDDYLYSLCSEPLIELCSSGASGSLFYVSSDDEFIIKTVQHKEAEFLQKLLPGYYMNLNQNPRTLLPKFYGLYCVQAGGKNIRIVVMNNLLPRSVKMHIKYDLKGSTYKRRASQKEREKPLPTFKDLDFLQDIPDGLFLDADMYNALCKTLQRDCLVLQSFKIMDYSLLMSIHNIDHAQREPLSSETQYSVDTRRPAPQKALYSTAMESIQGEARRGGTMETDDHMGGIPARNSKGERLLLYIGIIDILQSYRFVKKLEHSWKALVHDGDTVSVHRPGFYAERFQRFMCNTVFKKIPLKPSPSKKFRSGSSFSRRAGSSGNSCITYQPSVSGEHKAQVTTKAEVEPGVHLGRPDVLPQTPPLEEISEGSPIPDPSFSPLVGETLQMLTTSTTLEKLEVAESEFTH

[14] = target: Serine/threonine-protein kinase PAK 2 (Homo sapiens) (UniProt Q13177); assay: Competitive binding affinity to PAK2 (unknown origin) at 10 uM in presence of ATP relative to control
Chain of Serine/threonine-protein kinase PAK 2 (Homo sapiens) (Q13177 whole entry): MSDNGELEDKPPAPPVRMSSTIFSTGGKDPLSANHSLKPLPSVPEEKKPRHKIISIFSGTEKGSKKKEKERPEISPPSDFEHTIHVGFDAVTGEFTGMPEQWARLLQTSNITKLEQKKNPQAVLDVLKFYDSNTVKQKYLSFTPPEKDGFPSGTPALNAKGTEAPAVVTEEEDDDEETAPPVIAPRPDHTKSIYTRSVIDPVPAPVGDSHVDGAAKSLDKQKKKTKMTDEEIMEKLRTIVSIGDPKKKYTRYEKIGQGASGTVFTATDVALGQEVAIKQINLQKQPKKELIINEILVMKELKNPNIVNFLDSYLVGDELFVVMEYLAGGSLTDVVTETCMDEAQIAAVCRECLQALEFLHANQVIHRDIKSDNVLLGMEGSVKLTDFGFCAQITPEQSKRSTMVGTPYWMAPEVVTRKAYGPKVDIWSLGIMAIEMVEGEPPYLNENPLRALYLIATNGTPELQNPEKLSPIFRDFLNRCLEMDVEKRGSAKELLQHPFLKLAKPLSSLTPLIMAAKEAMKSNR
Summary of the method: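 In vitro ATP-site competition binding assay across a diverse panel of 128 kinases, with compound tested at a single concentration. Kinase selectivity scores (S15) were calculated from the panel profiles.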

[15] = target: T3, Serine/threonine-protein kinase 3 (Homo sapiens) (UniProt Q13188); assay: Competitive binding affinity to STK3 (unknown origin) at 10 uM in presence of ATP relative to control
T3 sequence (whole entry): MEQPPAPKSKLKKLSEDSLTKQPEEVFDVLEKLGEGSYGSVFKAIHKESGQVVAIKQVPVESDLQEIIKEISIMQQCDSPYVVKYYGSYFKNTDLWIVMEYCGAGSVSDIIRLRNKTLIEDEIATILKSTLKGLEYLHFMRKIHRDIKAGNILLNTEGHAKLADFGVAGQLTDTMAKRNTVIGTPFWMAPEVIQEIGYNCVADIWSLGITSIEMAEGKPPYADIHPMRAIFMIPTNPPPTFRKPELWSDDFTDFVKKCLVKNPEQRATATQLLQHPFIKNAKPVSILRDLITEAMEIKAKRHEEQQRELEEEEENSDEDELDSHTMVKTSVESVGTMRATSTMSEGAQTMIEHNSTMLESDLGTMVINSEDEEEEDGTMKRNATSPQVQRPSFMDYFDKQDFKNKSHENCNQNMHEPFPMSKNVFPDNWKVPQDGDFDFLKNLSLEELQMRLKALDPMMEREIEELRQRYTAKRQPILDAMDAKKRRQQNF

Chain of MAP kinase-interacting serine/threonine-protein kinase 1 (Q9BUB5 whole entry, looked up): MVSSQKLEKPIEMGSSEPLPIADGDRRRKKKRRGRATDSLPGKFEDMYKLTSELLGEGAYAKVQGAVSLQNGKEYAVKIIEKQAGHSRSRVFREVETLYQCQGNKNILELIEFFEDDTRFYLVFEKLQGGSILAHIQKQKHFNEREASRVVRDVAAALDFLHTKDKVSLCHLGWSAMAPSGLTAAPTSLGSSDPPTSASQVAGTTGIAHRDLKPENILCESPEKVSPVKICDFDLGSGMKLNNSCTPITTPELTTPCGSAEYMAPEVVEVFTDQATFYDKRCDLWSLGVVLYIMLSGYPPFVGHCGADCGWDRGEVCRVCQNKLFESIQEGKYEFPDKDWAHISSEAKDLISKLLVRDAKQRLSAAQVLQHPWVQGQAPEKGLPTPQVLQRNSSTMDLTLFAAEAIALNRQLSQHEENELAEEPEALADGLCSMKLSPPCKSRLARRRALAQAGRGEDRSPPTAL

| Structure (SMILES) | inhibition [1] | inhibition [2] | inhibition [3] | inhibition [4] | inhibition [5] | inhibition [6] | inhibition [7] | inhibition [8] | inhibition [9] | inhibition [10] | inhibition [11] | inhibition [12] | inhibition [13] | inhibition [14] | inhibition [15] |
| --- | --- | --- | --- | --- | --- | --- | --- | --- | --- | --- | --- | --- | --- | --- | --- |
| CS(=O)(=O)CCCOc1cccc2c1ccn2-c1ccnc(N[C@H]2CC[C@H](C(=O)N3CCC(O)CC3)CC2)n1 | > 85% | > 85% | > 85% | – | – | – | – | – | – | – | – | – | – | – | – |
| O[C@H]1CC[C@H](Nc2nccc(-n3ccc4ccccc43)n2)CC1 | < 50% | 98% | 66% | < 50% | < 50% | 74% | < 50% | < 50% | < 50% | < 50% | < 50% | < 50% | < 50% | < 50% | – |
| N[C@H]1CC[C@H](Nc2nccc(-n3nnc4ccccc43)n2)CC1 | – | – | – | – | – | – | – | – | – | – | – | – | – | – | 96% |
| O[C@H]1CC[C@H](Nc2nccc(-n3nnc4ccccc43)n2)CC1 | 97% | 97% | 100% | 98% | < 50% | 78% | < 50% | < 50% | < 50% | < 50% | < 50% | < 50% | 94% | < 50% | – |
| O[C@H]1CC[C@H](Nc2nccc(-n3ncc4ccccc43)n2)CC1 | 70% | 96% | 91% | 100% | < 50% | 77% | < 50% | < 50% | < 50% | < 50% | < 50% | < 50% | 88% | < 50% | – |
| O=C([C@H]1CC[C@H](Nc2nccc(-n3nnc4ccccc43)n2)CC1)N1CCOCC1 | – | – | – | – | – | – | – | – | – | – | – | – | – | – | 86% |
| O[C@H]1CC[C@H](Nc2nccc(-c3n[nH]c4ccccc34)n2)CC1 | – | – | – | 100% | < 50% | – | 86% | – | < 50% | 100% | – | – | – | 82% | 94% |
